Tests used:
[1] = Selectivity index, ratio of IC50 for human PMA-differentaited THP1 cells to IC50 for promastigote form of Leishmania donovani Dd8; assay type: toxicity; conditions: PMA-differentiated THP1 cells, read-out: Ratio IC50
How it was run: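 Ratio of IC50 against THP-1 macrophages (normal cells) to IC50 against L. donovani promastigotes.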

Leishmania donovani = assay: Antileishmanial activity against Leishmania donovani Dd8 promastigote forms after 48 hrs by neubauer hemocytometer method; assay type: functional; conditions: for IC50: Dd8, 48 h
How it was run: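 Promastigotes of L. donovani Dd8 strain exposed 48 h to increasing concentrations of test agent; percent viability scored, IC50 derived.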

THP-1 [2] = assay: Cytotoxicity against human PMA-differentaited THP1 cells after 24 hrs by MTT assay; assay type: cell-based; conditions: THP-1, 24 h
THP-1 [3] = assay: Cytotoxicity against human PMA-differentaited THP1 cells assessed as cell viability at 100 uM after 24 hrs by MTT assay; assay type: cell-based; conditions: thp-1, 24 h

SMILES | IC50 (Leishmania donovani) [µM] | selectivity ratio [1] | Activity (Leishmania donovani) | IC50 (THP-1 [2]) [µM] | Activity (THP-1 [3])
COc1ccc(-n2cc(COC(=O)[C@@H](N)Cc3c[nH]c4ccccc34)nn2)cc1 | 94.5 | 2.06 | Dose-dependent effect | 195 | Non-Toxic
CCCCCCCCCCCCCCCCOP(=O)([O-])OCC[N+](C)(C)C [MILTEFOSINE] | 27.1 | 1.99 | – | 54.1 | –
N[C@@H](Cc1ccccc1)C(=O)OCc1cn(-c2ccc(Cl)cc2)nn1 | 132 | 2.94 | – | 389 | –
N[C@@H](Cc1c[nH]c2ccccc12)C(=O)OCc1cn(-c2ccc([N+](=O)[O-])cc2)nn1 | 119 | 1.47 | – | 174 | –
N[C@@H](Cc1c[nH]c2ccccc12)C(=O)OCc1cn(-c2ccc(Cl)cc2)nn1 | 129 | 2.46 | – | 317 | –
N[C@@H](Cc1ccccc1)C(=O)OCc1cn(-c2ccccc2)nn1 | 163 | 3.09 | – | 504 | –
N[C@@H](Cc1c[nH]c2ccccc12)C(=O)OCc1cn(-c2ccc(F)cc2)nn1 | 151 | 2.32 | – | 352 | –
N[C@@H](Cc1c[nH]c2ccccc12)C(=O)OCc1cn(-c2ccccc2)nn1 | 138 | 1.39 | – | 191 | –
N[C@@H](Cc1ccccc1)C(=O)OCc1cn(-c2ccc([N+](=O)[O-])cc2)nn1 | 171 | 1.05 | – | 180 | –
COc1ccc(-n2cc(COC(=O)[C@@H](N)Cc3ccccc3)nn2)cc1 | 144 | 1.8 | – | 260 | –

Now from value to molecule, other results behind:

IC50 (Leishmania donovani) [µM] | SMILES | selectivity ratio [1] | Activity (Leishmania donovani) | IC50 (THP-1 [2]) [µM] | Activity (THP-1 [3])
88.8 | Cc1ccc(-n2cc(COC(=O)[C@@H](N)Cc3ccccc3)nn2)cc1 | 3.28 | Dose-dependent effect | 292 | Non-Toxic
99.4 | Cc1ccc(-n2cc(COC(=O)[C@@H](N)Cc3c[nH]c4ccccc34)nn2)cc1 | 2.95 | – | 293 | –
157 | O=C(OCc1cn(-c2ccc(Cl)cc2)nn1)[C@@H]1CCCN1 | 2.2 | – | 346 | –
133 | N[C@@H](Cc1ccccc1)C(=O)OCc1cn(-c2ccc(F)cc2)nn1 | 1.48 | – | 196 | –
175 | Cc1ccc(-n2cc(COC(=O)[C@@H]3CCCN3)nn2)cc1 | 2.4 | – | 421 | –
189 | O=C(OCc1cn(-c2ccc([N+](=O)[O-])cc2)nn1)[C@@H]1CCCN1 | 1.82 | – | 344 | –
104 | COc1ccc(-n2cc(COC(=O)[C@@H]3CCCN3)nn2)cc1 | 2.11 | – | 218 | –
122 | O=C(OCc1cn(-c2ccc(F)cc2)nn1)[C@@H]1CCCN1 | 2.54 | – | 309 | –
96.9 | O=C(OCc1cn(-c2ccccc2)nn1)[C@@H]1CCCN1 | 8.05 | Dose-dependent effect | 780 | Non-Toxic

Source: ChEMBL document CHEMBL4014305, “Anti-leishmanial and cytotoxic activities of amino acid-triazole hybrids: Synthesis, biological evaluation, molecular docking and in silico physico-chemical properties” (Bioorg Med Chem Lett, 2017)
